pIC50: −log10 of the molar value. Calls of active or inactive are those of the source. The rule behind the calls is not given here.

In general, pIC50 refers to the negative decadic logarithm of the IC50, by convention in mol/L.

Holding throughout (assay type): functional, cell-based
Assay [1] relates to Huh-7. In words: Cytotoxicity against human Huh-7 cells assessed as cell growth inhibition incubated for 72 hrs by SRB assay. Conditions: for pIC50: Huh-7, 72 h. The method in brief: (§1)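 Cells seeded at 1000–3000 per well, treated after 24 h with 2.5–40 μM (40, 20, 10, 5, 2.5 μM) for 72 h, in duplicate or triplicate; DMSO negative control. Fixed with 10% TCA 1 h at 4 °C, stained with 0.4% SRB in 1% acetic acid, dye solubilized in 10 mM TBS, A515 read; OD normalized to DMSO control, IC50 from growth-inhibition curves.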

Another assay relates to HCT-116. In words: Cytotoxicity against human HCT-116 cells assessed as cell growth inhibition incubated for 72 hrs by SRB assay. The following applies: for pIC50: HCT-116, 72 h. The gist of the method:
as §1
In general terms: The SRB assay estimates cell density from bound dye.

The subject of a further assay is MCF7. In words: Cytotoxicity against human MCF7 cells assessed as cell growth inhibition incubated for 72 hrs by SRB assay. The following applies: for pIC50: MCF7, 72 h. The method in brief: as §1
The subject of the next assay is HepG2. In words: Cytotoxicity against human HepG2 cells assessed as cell growth inhibition incubated for 72 hrs by SRB assay. The following applies: HepG2, 72 h. The method in brief:
as §1

The subject of a further assay is Hep 3B2. In words: Cytotoxicity against human Hep3B cells assessed as cell growth inhibition incubated for 72 hrs by SRB assay. The gist of the method: as §1
Another assay has as its system PLC. In words: Cytotoxicity against human PLC cells assessed as cell growth inhibition incubated for 72 hrs by SRB assay. The method in brief:
as §1

Assay [2] relates to Mahlavu. In words: Cytotoxicity against human Mahlavu cells assessed as cell growth inhibition incubated for 72 hrs by SRB assay. The gist of the method:
as §1

The nature of assay [3]: Cytotoxicity against human FOCUS cells assessed as cell growth inhibition incubated for 72 hrs by SRB assay. The gist of the method:
as §1

A further assay has as its system SNU-475. In words: Cytotoxicity against human SNU-475 cells assessed as cell growth inhibition incubated for 72 hrs by SRB assay. The following applies: SNU-475, 72 h. The method in brief:
as §1

The subject of another assay is SNU-182. In words: Cytotoxicity against human SNU-182 cells assessed as cell growth inhibition incubated for 72 hrs by SRB assay. The following applies: for pIC50: SNU-182, 72 h. The method in brief: as §1
The test system of the next assay is SNU-387. In words: Cytotoxicity against human SNU-387 cells assessed as cell growth inhibition incubated for 72 hrs by SRB assay. Conditions: SNU-387, 72 h. The gist of the method: as §1
A further assay concerns SNU-398. In words: Cytotoxicity against human SNU-398 cells assessed as cell growth inhibition incubated for 72 hrs by SRB assay. Conditions: SNU-398, 72 h. The method in brief: as §1
In another assay the test system is SNU-423. In words: Cytotoxicity against human SNU-423 cells assessed as cell growth inhibition incubated for 72 hrs by SRB assay. Conditions: SNU-423, 72 h. The gist of the method:
as §1

For another assay, the system named is SNU-449. In words: Cytotoxicity against human SNU-449 cells assessed as cell growth inhibition incubated for 72 hrs by SRB assay. Conditions: SNU-449, 72 h. The method in brief:
as §1

Assay [4] concerns Huh-7. In words: Upregulation of intracellular ATP level in human Huh-7 cells at 5 uM incubated for 72 hrs by Kinase Glo assay. The method in brief:
(§2)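 Huh7 and Mahlavu cells grown 24 h, then treated with 5 μM for 72 h. Lysates protein-normalized by Bradford; ATP read by Kinase-Glo Plus luminescence per kit protocol. Staurosporine positive control, DMSO negative control.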

Assay [5] relates to Mahlavu. In words: Upregulation of intracellular ATP level in human Mahlavu cells at 5 uM incubated for 72 hrs by Kinase Glo assay. The method in brief: as §2

For `CC(C)c1ccc(S(=O)(=O)N2CCN(c3ncnc4c3ncn4C3CCCC3)CC2)cc1`, the figures for the negative-log IC50 (pIC50) with Huh-7 [1], in the assay with HCT-116 and with MCF7 were 4.83, 4.94 and 4.76, respectively.
Taken in the same sequence, the figures for `Cc1ccc(S(=O)(=O)N2CCN(c3ncnc4c3ncn4C3CCCC3)CC2)cc1` were 4.31, 3.71 and 3.77.
Taken in the same sequence, the figures for `COc1ccc(-c2ncnc3c2ncn3C2CCCC2)cc1` were 4.97, 4.41 and 4.71.
For the compound `O=S(=O)(c1ccc(Br)cc1)N1CCN(c2ncnc3c2ncn3C2CCCC2)CC1`, the pIC50 is 5.10 in the assay with Huh-7 [1]; 5.08 with HCT-116; 5.19 in the assay on MCF7; 5.20 in the assay with HepG2; 5.37 in the assay with Hep 3B2; 5.04 with PLC. The pIC50 in the assay with Mahlavu [2] was 4.69; in assay [3] it was 4.80; in the assay on SNU-475 it was 5.05; in the assay on SNU-182, 4.22; in the assay with SNU-387, 4.80; in the assay on SNU-398, 5.40. Moreover, the results for the pIC50 in the assay with SNU-423 and in the assay on SNU-449 were 4.98 and 5.07, respectively.
Turning to `Cc1ccc(-c2ncnc3c2ncn3C2CCCC2)cc1`, the pIC50 with Huh-7 [1] was 4.62; with HCT-116, 4.65; with MCF7, 4.75.
`COc1ccc(S(=O)(=O)N2CCN(c3ncnc4c3ncn4C3CCCC3)CC2)cc1`: the pIC50 is 5.15 in the assay with Huh-7 [1]; 4.98 with HCT-116; 5.07 in the assay with MCF7; 5.57 in the assay with HepG2; 4.14 in the assay with Hep 3B2; 4.07 in the assay with PLC. Moreover, the pIC50 is 5.05 in the assay on Mahlavu [2]; 5.00 in assay [3]; 4.24 with SNU-475; 4.80 with SNU-387; 5.16 with SNU-398; 5.17 in the assay on SNU-423. Moreover, the negative-log IC50 (pIC50) in the assay with SNU-449 was 4.70. The “growth inhibition (GI)” value with SNU-182 was “inactive”.
`O=S(=O)(c1ccc(C(F)(F)F)cc1)N1CCN(c2ncnc3c2ncn3C2CCCC2)CC1`: the pIC50 with Huh-7 [1] was 4.91; in the assay on HCT-116, 4.49; in the assay on MCF7 it was 4.90.
Taken in the same sequence, the figures for `O=S(=O)(c1ccc(Cl)cc1)N1CCN(c2ncnc3c2ncn3C2CCCC2)CC1` were 4.46, 4.35 and 4.98.
In the case of `CN[C@@H]1C[C@H]2O[C@@](C)([C@@H]1OC)n1c3ccccc3c3c4c(c5c6ccccc6n2c5c31)C(=O)NC4`, the outcome in the assay with Huh-7 [4] and with Mahlavu [5] was inactive.
For the compound `OC[C@H]1O[C@@H](n2cnc3c2N=CNC[C@H]3O)C[C@@H]1O`, the “growth inhibition (GI)” value in the assay with Huh-7 [1], in the assay on HCT-116 and with MCF7 was “inactive” each time.
As for `Clc1ccc(N2CCN(c3ncnc4c3ncn4C3CCCC3)CC2)cc1Cl`, the pIC50 in the assay on Huh-7 [1] is 7.40; in the assay on HCT-116, 7.40; in the assay on MCF7, 6.80; with HepG2, 7.70; in the assay on Hep 3B2, 7.52; in the assay on PLC, 5.15. For the same compound, the pIC50 with Mahlavu [2] is 7.00; in assay [3], 6.30; in the assay on SNU-475, 5.60; with SNU-182, 4.19; in the assay with SNU-387, 4.70; in the assay on SNU-398, 6.70. For the same compound, the pIC50 was 5.00 in the assay on SNU-423 and above 7.00 with SNU-449.
On to `FC(F)(F)Oc1ccc(-c2ncnc3c2ncn3C2CCCC2)cc1`, for which the results for the negative logarithm of the IC50 (pIC50) in the assay with Huh-7 [1], in the assay with HCT-116 and in the assay on MCF7 were 4.82, 4.58 and 4.62, respectively.
For `Clc1ccc(-c2ncnc3c2ncn3C2CCCC2)cc1`, the pIC50 in the assay on Huh-7 [1] is 4.81. Besides, the “growth inhibition (GI)” value in the assay on HCT-116 and in the assay on MCF7 was “inactive” each time.
Regarding `O=S(=O)(c1ccccc1)N1CCN(c2ncnc3c2ncn3C2CCCC2)CC1`, the values for the negative-log IC50 (pIC50) in the assay on Huh-7 [1], with HCT-116 and in the assay with MCF7 were 4.88, 4.92 and 4.95, respectively.
For the compound `CC(C)(C)c1ccc(-c2ncnc3c2ncn3C2CCCC2)cc1`, the negative-log IC50 (pIC50) with Huh-7 [1] was 5.20; with HCT-116, 5.18; in the assay on MCF7, 4.90; in the assay on HepG2 it was 5.57; with Hep 3B2 it was 5.17; in the assay on PLC, 5.47. In addition, the negative-log IC50 (pIC50) is 5.40 with Mahlavu [2]; 5.70 in assay [3]; 4.91 in the assay with SNU-475; 4.91 in the assay on SNU-182; 5.70 with SNU-387; 5.74 in the assay with SNU-398. Moreover, the negative logarithm of the IC50 (pIC50) in the assay with SNU-423 is 5.40; in the assay on SNU-449, 5.16.
Take `O=S(=O)(c1ccc(F)cc1)N1CCN(c2ncnc3c2ncn3C2CCCC2)CC1`: the pIC50 in the assay with Huh-7 [1] was 5.05; with HCT-116, 4.92; in the assay with MCF7 it was 5.28; with HepG2, 5.32; with Hep 3B2 it was 5.21; with PLC it was 4.81. The pIC50 is 4.94 in the assay with Mahlavu [2]; 4.90 in assay [3]; 4.67 in the assay on SNU-475; 4.32 in the assay on SNU-182; 4.95 in the assay with SNU-387; 5.10 in the assay on SNU-398. The figures for the negative-log IC50 (pIC50) with SNU-423 and with SNU-449 were 5.02 and 4.79, respectively.
Turning to `FC(F)(F)c1ccc(-c2ncnc3c2ncn3C2CCCC2)cc1`, the pIC50 in the assay on Huh-7 [1] was 4.53; in the assay on HCT-116, 5.22; with MCF7, 4.69.
In the same order, the values of `c1ccc(-c2ncnc3c2ncn3C2CCCC2)cc1` are 4.89, 4.86 and 4.80.
Taken in the same sequence, the figures for `Fc1ccc(-c2ncnc3c2ncn3C2CCCC2)cc1` were 5.17, 5.21 and 4.81.
For `Nc1nc(F)nc2c1ncn2[C@@H]1O[C@H](CO)[C@@H](O)[C@@H]1O` [FLUDARABINE], the negative logarithm of the IC50 (pIC50) in the assay on Huh-7 [1] is 4.61; in the assay on HCT-116, 5.08; with HepG2, 4.77; in the assay with Hep 3B2, 4.56; in the assay on PLC, 4.38; with Mahlavu [2], 4.85. Moreover, the negative-log IC50 (pIC50) in assay [3] is 4.86; in the assay with SNU-475, 4.38; in the assay with SNU-182 it was 4.43; in the assay with SNU-387 it was 4.47; in the assay on SNU-398, 6.70; in the assay on SNU-423 it was 4.49. In addition, the pIC50 in the assay on SNU-449 was 4.60.
Regarding `Brc1ccc(-c2ncnc3c2ncn3C2CCCC2)cc1`, the figures for the negative-log IC50 (pIC50) with Huh-7 [1] and with MCF7 were 4.80 and 4.25, respectively. In addition, in the assay with HCT-116, the inhibition entry is “inactive”.
For `Nc1nc(Cl)nc2c1ncn2[C@H]1C[C@H](O)[C@@H](CO)O1` [CLADRIBINE], the pIC50 in the assay with Huh-7 [1] was 6.22; with HCT-116, above 7.00; with HepG2 it was 6.40; in the assay with Hep 3B2, 7.00; in the assay on PLC, 5.04; with Mahlavu [2], above 7.00. The pIC50 in [3] was above 7.00; in the assay on SNU-475, 5.60; in the assay on SNU-182 it was 4.63; in the assay on SNU-387, 5.15; in the assay with SNU-398, above 7.00; in the assay on SNU-423, 5.17. For the same compound, the pIC50 in the assay with SNU-449 is 4.43.
In the case of `Cc1ccc(N2CCN(c3ncnc4c3ncn4C3CCCC3)CC2)cc1`, the negative logarithm of the IC50 (pIC50) in the assay with Huh-7 [1] is 5.85; in the assay on HCT-116, 5.72; in the assay on MCF7, 5.19; with HepG2, 6.05; in the assay with Hep 3B2, 5.51; in the assay with PLC it was 4.68. For the same compound, the pIC50 with Mahlavu [2] was 5.38; in [3] it was 5.30; with SNU-475, 4.75; in the assay with SNU-182, 4.21; with SNU-387, 4.06; with SNU-398, 5.72. Also, the negative logarithm of the IC50 (pIC50) in the assay with SNU-423 is 4.76; with SNU-449, 4.77.
